Results taken from ChEMBL document CHEMBL4138104, “Indole carboxylic acid esters of melampomagnolide B are potent anticancer agents against both hematological and solid tumor cells” (Eur J Med Chem, 2017).

Assays:
Assay type in all cases: functional
[1] = tested on: HCC 2998; experiment: Growth inhibition of human HCC2998 cells incubated for 48 hrs by sulforhodamine B assay; settings: HCC 2998, 48 h
In short: (§1)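 NCI-60 screen. Compounds were dosed at five concentrations spanning 10^-4 to 10^-8 M for 48 h at 37 °C. Cells were TCA-fixed, stained with 0.4% SRB and read at 515 nm against time-zero and vehicle controls. GI50 is the concentration giving a 50% reduction in net protein increase.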

[2] = tested on: U-251; experiment: Growth inhibition of human U251 cells incubated for 48 hrs by sulforhodamine B assay; settings: U-251, 48 h
In short: (§2)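 NCI-60 screen run at NCI. Cells grown in RPMI medium with 5% FBS and 2 mM L-glutamine, plated at 5,000–40,000 cells/well, and preincubated 24 h at 37 °C. Time-zero plates were TCA-fixed. Compounds came from DMSO stocks and were tested at five concentrations from 10^-4 to 10^-8 M for 48 h. Cells were then TCA-fixed, stained with 0.4% SRB, and OD read at 515 nm. GI50 is the concentration giving a 50% reduction in net protein increase versus control.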

[3] = tested on: HL-60(TB); experiment: Growth inhibition of human HL-60(TB) cells incubated for 48 hrs by sulforhodamine B assay; settings: HL-60, 48 h
In short: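 Performed at NCI's 60-line screen. Cells grown in RPMI with 5% FBS and 2 mM L-glutamine, plated 5,000–40,000 cells/well and incubated 24 h at 37 °C before compound addition. DMSO stocks were diluted in medium with gentamicin, and five concentrations spanning 10^-4 to 10^-8 M were tested. Exposure was 48 h. Cells were fixed with TCA, stained with SRB, and read at 515 nm. GI50 taken from log dose-response curves as 50% reduction in net protein increase versus control.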

[4] = tested on: NCI-H460; experiment: Growth inhibition of human NCI-H460 cells incubated for 48 hrs by sulforhodamine B assay; settings: NCI-H460, 48 h; in short: as §1
[5] = tested on: NCI-H226; experiment: Growth inhibition of human NCI-H226 cells incubated for 48 hrs by sulforhodamine B assay; settings: NCI-H226, 48 h; in short: as §1
[6] = tested on: NCI-H322M; experiment: Growth inhibition of human NCI-H322M cells incubated for 48 hrs by sulforhodamine B assay; in short: as §1
[7] = tested on: SF-268; experiment: Growth inhibition of human SF268 cells incubated for 48 hrs by sulforhodamine B assay; settings: SF-268, 48 h; in short: as §1
[8] = tested on: MOLT-4; experiment: Growth inhibition of human MOLT4 cells incubated for 48 hrs by sulforhodamine B assay; settings: MOLT-4, 48 h; in short: as §1
[9] = tested on: MCF7; experiment: Growth inhibition of human MCF7 cells incubated for 48 hrs by sulforhodamine B assay; settings: MCF7, 48 h; in short: as §1
[10] = tested on: SK-OV-3; experiment: Growth inhibition of human SKOV3 cells incubated for 48 hrs by sulforhodamine B assay; settings: SK-OV-3, 48 h; in short: as §1
[11] = tested on: RXF 393; experiment: Growth inhibition of human RXF393 cells incubated for 48 hrs by sulforhodamine B assay; settings: RXF 393, 48 h; in short: as §1
[12] = tested on: HT-29; experiment: Growth inhibition of human HT-29 cells incubated for 48 hrs by sulforhodamine B assay; settings: HT-29, 48 h; in short: as §1
[13] = tested on: UO-31; experiment: Growth inhibition of human UO31 cells incubated for 48 hrs by sulforhodamine B assay; settings: UO-31, 48 h; in short: as §2
[14] = tested on: HCT-116; experiment: Growth inhibition of human HCT116 cells incubated for 48 hrs by sulforhodamine B assay; settings: HCT-116, 48 h; in short: as §1
[15] = tested on: K562; experiment: Growth inhibition of human K562 cells incubated for 48 hrs by sulforhodamine B assay; settings: K562, 48 h; in short: as §1
[16] = tested on: SK-MEL-28; experiment: Growth inhibition of human SK-MEL-28 cells incubated for 48 hrs by sulforhodamine B assay; settings: SK-MEL-28, 48 h; in short: as §1
[17] = Cytotoxicity against human M9-ENL1 cells assessed as reduction in cell viability by trypan blue staining-based assay
In short: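 M9-ENL1 AML cells (MLL-ENL-transduced human blood cells) plated at 10^6 cells/mL in alpha-MEM with 5% human plasma, 20% FBS, SCF, IL-3, IL-7 and FLT3. Drug diluted from DMSO stock into PBS, final DMSO ≤0.5%. After 24 h exposure, dead cells assessed by trypan blue and by flow cytometry (Annexin V/PI or Annexin V/7-AAD). Viability normalized to vehicle; EC50 from dose-response curves; triplicate.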

[18] = tested on: NCI/ADR-RES; experiment: Growth inhibition of human NCI/ADR-RES cells incubated for 48 hrs by sulforhodamine B assay; in short: as §1
[19] = tested on: SNB-19; experiment: Growth inhibition of human SNB19 cells incubated for 48 hrs by sulforhodamine B assay; settings: SNB-19, 48 h; in short: as §2
[20] = tested on: A498; experiment: Growth inhibition of human A498 cells incubated for 48 hrs by sulforhodamine B assay; settings: A498, 48 h; in short: as §1
[21] = tested on: UACC-257; experiment: Growth inhibition of human UACC257 cells incubated for 48 hrs by sulforhodamine B assay; settings: UACC-257, 48 h; in short: as §2
[22] = tested on: UACC-62; experiment: Growth inhibition of human UACC62 cells incubated for 48 hrs by sulforhodamine B assay; settings: UACC-62, 48 h; in short: as §2
[23] = tested on: RPMI-8226; experiment: Growth inhibition of human RPMI8226 cells incubated for 48 hrs by sulforhodamine B assay; settings: RPMI-8226, 48 h; in short: as §1
[24] = tested on: Malme-3M; experiment: Growth inhibition of human MALME-3M cells incubated for 48 hrs by sulforhodamine B assay; in short: as §1
[25] = tested on: OVCAR-8; experiment: Growth inhibition of human OVCAR8 cells incubated for 48 hrs by sulforhodamine B assay; settings: OVCAR-8, 48 h; in short: as §1
[26] = tested on: OVCAR-5; experiment: Growth inhibition of human OVCAR5 cells incubated for 48 hrs by sulforhodamine B assay; settings: OVCAR-5, 48 h; in short: as §1
[27] = tested on: CCRF-CEM; experiment: Growth inhibition of human CCRF-CEM cells incubated for 48 hrs by sulforhodamine B assay; in short: as §1
[28] = tested on: HOP-92; experiment: Growth inhibition of human HOP92 cells incubated for 48 hrs by sulforhodamine B assay; settings: HOP-92, 48 h; in short: as §1
[29] = tested on: HCT-15; experiment: Growth inhibition of human HCT15 cells incubated for 48 hrs by sulforhodamine B assay; settings: HCT-15, 48 h; in short: as §1
[30] = tested on: SF-295; experiment: Growth inhibition of human SF295 cells incubated for 48 hrs by sulforhodamine B assay; settings: SF-295, 48 h; in short: as §1
[31] = tested on: KM12; experiment: Growth inhibition of human KM12 cells incubated for 48 hrs by sulforhodamine B assay; settings: KM12, 48 h; in short: as §1
[32] = tested on: SN12C; experiment: Growth inhibition of human SN12C cells incubated for 48 hrs by sulforhodamine B assay; in short: as §1
[33] = tested on: LOX IMVI; experiment: Growth inhibition of human LOXIMVI cells incubated for 48 hrs by sulforhodamine B assay; in short: as §1
[34] = tested on: SF-539; experiment: Growth inhibition of human SF539 cells incubated for 48 hrs by sulforhodamine B assay; settings: SF-539, 48 h; in short: as §1
[35] = tested on: SW-620; experiment: Growth inhibition of human SW620 cells incubated for 48 hrs by sulforhodamine B assay; settings: SW-620, 48 h; in short: as §2
[36] = tested on: A549; experiment: Growth inhibition of human A549/ATCC cells incubated for 48 hrs by sulforhodamine B assay; settings: A549, 48 h; in short: as §1
[37] = tested on: NCI-H23; experiment: Growth inhibition of human NCI-H23 cells incubated for 48 hrs by sulforhodamine B assay; settings: NCI-H23, 48 h; in short: as §1

Row | SMILES | GI50 [1] [nM] | GI50 [2] [nM] | GI50 [3] [nM] | GI50 [4] [nM] | GI50 [5] [nM] | GI50 [6] [nM] | GI50 [7] [nM] | GI50 [8] [nM] | GI50 [9] [nM] | GI50 [10] [nM] | GI50 [11] [nM] | GI50 [12] [nM] | GI50 [13] [nM] | GI50 [14] [nM] | GI50 [15] [nM] | GI50 [16] [nM] | EC50 [17] [nM] | GI50 [18] [nM] | GI50 [19] [nM] | GI50 [20] [nM] | other results
1 | C=C1C(=O)O[C@@H]2[C@H]3O[C@]3(C)CC/C=C(/COC(=O)/C=C/c3c[nH]c4ccccc34)CC[C@@H]12 | 270 | 210 | 250 | 1010 | 230 | 1730 | 220 | 300 | 220 | 1880 | 170 | 190 | 150 | 180 | 270 | 330 | 700 | 350 | 640 | 270 | GI50 [21]: 350 nM; GI50 [22]: 170 nM; GI50 [23]: 30 nM; GI50 [24]: 280 nM; GI50 [25]: 190 nM; GI50 [26]: 310 nM; GI50 [27]: 70 nM; GI50 [28]: 150 nM; GI50 [29]: 180 nM; GI50 [30]: 1620 nM; GI50 [31]: 400 nM; GI50 [32]: 190 nM; GI50 [33]: 50 nM; GI50 [34]: 260 nM; GI50 [35]: 180 nM; GI50 [36]: 1270 nM; GI50 [37]: 1250 nM
2 | C=C1C(=O)O[C@@H]2[C@H]3O[C@]3(C)CC/C=C(/COC(=O)c3cc4cc(F)ccc4[nH]3)CC[C@@H]12 | 2020 | 1820 | 2070 | 3040 | 1760 | 2690 | 1620 | 2260 | 1020 | 11600 | 1470 | 1130 | 1200 | 1500 | 2240 | 1790 | 2800 | 1980 | 5040 | 3350 | GI50 [21]: 2280 nM; GI50 [22]: 1890 nM; GI50 [23]: 2000 nM; GI50 [24]: 1670 nM; GI50 [25]: 2170 nM; GI50 [26]: 1770 nM; GI50 [27]: 910 nM; GI50 [28]: 1380 nM; GI50 [29]: 1150 nM; GI50 [30]: 7100 nM; GI50 [31]: 1980 nM; GI50 [32]: 1850 nM; GI50 [33]: 1050 nM; GI50 [34]: 1550 nM; GI50 [35]: 1430 nM; GI50 [36]: 3080 nM; GI50 [37]: 1900 nM
3 | C=C1C(=O)O[C@@H]2[C@H]3O[C@]3(C)CC/C=C(/COC(=O)c3c[nH]c4ccccc34)CC[C@@H]12 | 320 | 610 | 270 | 1100 | 440 | 1850 | 290 | 280 | 260 | 2240 | 190 | 240 | 160 | 190 | 270 | 360 | 1900 | 390 | 1300 | 260 | GI50 [21]: 360 nM; GI50 [22]: 180 nM; GI50 [23]: 40 nM; GI50 [24]: 320 nM; GI50 [25]: 280 nM; GI50 [26]: 400 nM; GI50 [27]: 50 nM; GI50 [28]: 160 nM; GI50 [29]: 250 nM; GI50 [30]: 1940 nM; GI50 [31]: 470 nM; GI50 [32]: 230 nM; GI50 [33]: 40 nM; GI50 [34]: 260 nM; GI50 [35]: 230 nM; GI50 [36]: 1500 nM; GI50 [37]: 1630 nM
4 | C=C1C(=O)O[C@@H]2[C@H]3O[C@]3(C)CC/C=C(/COC(=O)c3cc4cc(OC)ccc4[nH]3)CC[C@@H]12 | 1540 | 1600 | 320 | 1830 | 1570 | 1880 | 1660 | 1320 | 340 | 4900 | 1140 | 350 | 1120 | 420 | 560 | 1230 | 1800 | 1680 | 1570 | 1630 | GI50 [21]: 1610 nM; GI50 [22]: 1380 nM; GI50 [23]: 500 nM; GI50 [24]: 1610 nM; GI50 [25]: 1580 nM; GI50 [26]: 1770 nM; GI50 [27]: 340 nM; GI50 [28]: 440 nM; GI50 [29]: 320 nM; GI50 [30]: 2420 nM; GI50 [31]: 1540 nM; GI50 [32]: 1770 nM; GI50 [33]: 300 nM; GI50 [34]: 1020 nM; GI50 [35]: 640 nM; GI50 [36]: 1660 nM; GI50 [37]: 1490 nM
